Measured values from ChEMBL document CHEMBL5303300, “EUbOPEN Chemogenomics Library - Multiplex” (2023).
Where “and” joins values, the source holds several entries; their conditions need not be identical. Identical values can stand only once.

Columns and labels:
[1] = system: HEK-293T; experiment: Multiplex assay against HEK293T; format: toxicity, cell-based; conditions: human, number of replicates 2
Outline: (§1)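 Live cells were stained at seeding with Hoechst33342, BioTracker Green Microtubule Cytoskeleton Dye, MitoTracker Red and Annexin V Alexa Fluor 680. Following compound addition, they were imaged on a CQ1 microscope at 37°C and 5% CO2 and gated by CellPathfinder machine learning into Hoechst high-intensity objects or normal cells, with normal cells split into healthy, pyknosed or fragmented nuclei and pyknosed cells into mitotic or apoptotic. Tubulin, mitochondrial-mass and membrane-permeability phenotypes are per cents of healthy-nucleus cells.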

[2] = system: U2OS; experiment: Multiplex assay against U2OS; format: toxicity, cell-based; conditions: human, number of replicates 2; outline: as §1
[3] = 12 h, 1 µM, compound concentration 1 uM
[4] = 12 h, 10 µM, compound concentration 10 uM
[5] = 24 h, 1 µM, compound concentration 1 uM
[6] = 24 h, 10 µM, compound concentration 10 uM
[7] = 48 h, 1 µM, compound concentration 1 uM
[8] = 48 h, 10 µM, compound concentration 10 uM

Structure (SMILES): COc1cc2nc(-c3cc(F)ccc3O)nc(N[C@@H]3CNC[C@H]3C(C)(C)O)c2cc1OC.Cl.Cl
- Population Apoptotic (%) [1, 3]: 40% and 65%
- Population Fragmented Nuclei (%) [1, 3]: 4% and 3%
- Population Healthy Nuclei (%) [1, 3]: 86% and 83%
- Population Hoechst High Intensity Objects (%) [1, 3]: 6% and 5%
- Population Membrane Permeable-Phenotype (%) [1, 3]: 4% and 3%
- Population Mitochondria Different-Phenotype (%) [1, 3]: 24% and 25%
- Population Mitotic Cells (%) [1, 3]: 59% and 34%
- Population Normal (%) [1, 3]: 93% and 94%
- Population Pyknosed Nuclei (%) [1, 3]: 9% and 13%
- Population Tubulin-Different-Phenotype (%) [1, 3]: 78%
- Total Cell Count [1, 3]: 681 and 543
- Population Apoptotic (%) [1, 4]: 78% and 80%
- Population Fragmented Nuclei (%) [1, 4]: 2%
- Population Healthy Nuclei (%) [1, 4]: 62% and 61%
- Population Hoechst High Intensity Objects (%) [1, 4]: 7% and 8%
- Population Membrane Permeable-Phenotype (%) [1, 4]: 4% and 2%
- Population Mitochondria Different-Phenotype (%) [1, 4]: 82% and 75%
- Population Mitotic Cells (%) [1, 4]: 21% and 19%
- Population Normal (%) [1, 4]: 92% and 91%
- Population Pyknosed Nuclei (%) [1, 4]: 35%
- Population Tubulin-Different-Phenotype (%) [1, 4]: 97%
- Total Cell Count [1, 4]: 476 and 483
- Population Apoptotic (%) [1, 5]: 47% and 69%
- Population Fragmented Nuclei (%) [1, 5]: 6%
- Population Healthy Nuclei (%) [1, 5]: 85% and 84%
- Population Hoechst High Intensity Objects (%) [1, 5]: 8% and 9%
- Population Membrane Permeable-Phenotype (%) [1, 5]: 3%
- Population Mitochondria Different-Phenotype (%) [1, 5]: 12% and 17%
- Population Mitotic Cells (%) [1, 5]: 52% and 30%
- Population Normal (%) [1, 5]: 91% and 90%
- Population Pyknosed Nuclei (%) [1, 5]: 7% and 8%
- Population Tubulin-Different-Phenotype (%) [1, 5]: 63% and 68%
- Total Cell Count [1, 5]: 1032 and 692
- Population Apoptotic (%) [1, 6]: 87% and 80%
- Population Fragmented Nuclei (%) [1, 6]: 4% and 2%
- Population Healthy Nuclei (%) [1, 6]: 50% and 51%
- Population Hoechst High Intensity Objects (%) [1, 6]: 20% and 25%
- Population Membrane Permeable-Phenotype (%) [1, 6]: 6% and 4%
- Population Mitochondria Different-Phenotype (%) [1, 6]: 65% and 68%
- Population Mitotic Cells (%) [1, 6]: 12% and 20%
- Population Normal (%) [1, 6]: 79% and 74%
- Population Pyknosed Nuclei (%) [1, 6]: 45%
- Population Tubulin-Different-Phenotype (%) [1, 6]: 84% and 89%
- Total Cell Count [1, 6]: 441 and 428
- Population Apoptotic (%) [1, 7]: 22% and 35%
- Population Fragmented Nuclei (%) [1, 7]: 14% and 7%
- Population Healthy Nuclei (%) [1, 7]: 82% and 88%
- Population Hoechst High Intensity Objects (%) [1, 7]: 9% and 11%
- Population Membrane Permeable-Phenotype (%) [1, 7]: 3% and 1%
- Population Mitochondria Different-Phenotype (%) [1, 7]: 1% and 3%
- Population Mitotic Cells (%) [1, 7]: 77% and 64%
- Population Normal (%) [1, 7]: 90% and 88%
- Population Pyknosed Nuclei (%) [1, 7]: 3% and 4%
- Population Tubulin-Different-Phenotype (%) [1, 7]: 26% and 35%
- Total Cell Count [1, 7]: 2589 and 1346
- Population Apoptotic (%) [1, 8]: 85% and 77%
- Population Fragmented Nuclei (%) [1, 8]: 4% and 3%
- Population Healthy Nuclei (%) [1, 8]: 32% and 30%
- Population Hoechst High Intensity Objects (%) [1, 8]: 21% and 24%
- Population Membrane Permeable-Phenotype (%) [1, 8]: 6% and 5%
- Population Mitochondria Different-Phenotype (%) [1, 8]: 58%
- Population Mitotic Cells (%) [1, 8]: 14% and 22%
- Population Normal (%) [1, 8]: 78% and 75%
- Population Pyknosed Nuclei (%) [1, 8]: 62% and 66%
- Population Tubulin-Different-Phenotype (%) [1, 8]: 82% and 81%
- Total Cell Count [1, 8]: 411 and 392
- Population Apoptotic (%) [2, 3]: 100% and 76%
- Population Healthy Nuclei (%) [2, 3]: 57% and 82%
- Population Hoechst High Intensity Objects (%) [2, 3]: 0%
- Population Membrane Permeable-Phenotype (%) [2, 3]: 21% and 13%
- Population Mitochondria Different-Phenotype (%) [2, 3]: 18% and 27%
- Population Mitotic Cells (%) [2, 3]: 0% and 23%
- Population Normal (%) [2, 3]: 100% and 99%
- Population Pyknosed Nuclei (%) [2, 3]: 17% and 10%
- Population Tubulin-Different-Phenotype (%) [2, 3]: 46% and 30%
- Population Apoptotic (%) [2, 4]: 96% and 91%
- Population Fragmented Nuclei (%) [2, 4]: 14% and 11%
- Population Healthy Nuclei (%) [2, 4]: 5% and 3%
- Population Hoechst High Intensity Objects (%) [2, 4]: 0%
- Population Membrane Permeable-Phenotype (%) [2, 4]: 100%
- Population Mitochondria Different-Phenotype (%) [2, 4]: 50% and 66%
- Population Mitotic Cells (%) [2, 4]: 3% and 8%
- Population Normal (%) [2, 4]: 100%
- Population Pyknosed Nuclei (%) [2, 4]: 79% and 85%
- Population Tubulin-Different-Phenotype (%) [2, 4]: 100%
- Population Apoptotic (%) [2, 5]: 83% and 85%
- Population Fragmented Nuclei (%) [2, 5]: 23% and 9%
- Population Healthy Nuclei (%) [2, 5]: 65% and 74%
- Population Hoechst High Intensity Objects (%) [2, 5]: 0%
- Population Membrane Permeable-Phenotype (%) [2, 5]: 26% and 12%
- Population Mitochondria Different-Phenotype (%) [2, 5]: 23% and 34%
- Population Mitotic Cells (%) [2, 5]: 16% and 14%
